PMC2231817 (The Journal of General Physiology, 2000)
Positions count from the first letter of the chain named. Where two headings read alike, the source gives them in different places. Each block holds one molecule with its values, some of them ahead of it.

Tests used:
[1] = test system: rod and olfactory CNG channels; test: Comparison of DAG analogues on cloned CNG channels; format: biochemical; conditions: data not shown
CNG channels = conditions: ref Fodor et al. 1997; cited from earlier work
[2] = target: T1, rat olfactory CNG channel (CNG2, α homomultimer) (Rattus norvegicus, UniProt Q00195); format: biochemical
T1 sequence (Q00195 1-664): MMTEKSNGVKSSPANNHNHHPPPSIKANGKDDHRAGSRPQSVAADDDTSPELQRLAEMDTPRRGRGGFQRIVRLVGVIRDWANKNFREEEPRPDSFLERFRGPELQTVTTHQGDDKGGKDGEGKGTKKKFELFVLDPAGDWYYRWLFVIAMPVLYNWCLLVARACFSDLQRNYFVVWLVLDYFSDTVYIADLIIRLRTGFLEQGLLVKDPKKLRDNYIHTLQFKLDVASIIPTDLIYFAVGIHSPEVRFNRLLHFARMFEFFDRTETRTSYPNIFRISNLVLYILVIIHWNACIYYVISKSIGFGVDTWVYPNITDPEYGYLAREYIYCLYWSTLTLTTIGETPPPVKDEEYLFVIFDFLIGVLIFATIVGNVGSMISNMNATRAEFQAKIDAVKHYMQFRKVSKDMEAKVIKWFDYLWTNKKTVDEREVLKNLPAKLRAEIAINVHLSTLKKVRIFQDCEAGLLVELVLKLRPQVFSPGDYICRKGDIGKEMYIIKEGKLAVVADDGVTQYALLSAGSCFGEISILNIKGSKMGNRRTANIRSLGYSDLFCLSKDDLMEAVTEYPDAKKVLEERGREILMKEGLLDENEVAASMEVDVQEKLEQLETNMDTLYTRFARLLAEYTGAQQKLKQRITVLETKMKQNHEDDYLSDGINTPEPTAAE

[3] = target: T2, bovine rod CNG channel (CNG1, α homomultimer) (Bos taurus, UniProt Q00194); format: biochemical
T2 sequence (Q00194 1-690): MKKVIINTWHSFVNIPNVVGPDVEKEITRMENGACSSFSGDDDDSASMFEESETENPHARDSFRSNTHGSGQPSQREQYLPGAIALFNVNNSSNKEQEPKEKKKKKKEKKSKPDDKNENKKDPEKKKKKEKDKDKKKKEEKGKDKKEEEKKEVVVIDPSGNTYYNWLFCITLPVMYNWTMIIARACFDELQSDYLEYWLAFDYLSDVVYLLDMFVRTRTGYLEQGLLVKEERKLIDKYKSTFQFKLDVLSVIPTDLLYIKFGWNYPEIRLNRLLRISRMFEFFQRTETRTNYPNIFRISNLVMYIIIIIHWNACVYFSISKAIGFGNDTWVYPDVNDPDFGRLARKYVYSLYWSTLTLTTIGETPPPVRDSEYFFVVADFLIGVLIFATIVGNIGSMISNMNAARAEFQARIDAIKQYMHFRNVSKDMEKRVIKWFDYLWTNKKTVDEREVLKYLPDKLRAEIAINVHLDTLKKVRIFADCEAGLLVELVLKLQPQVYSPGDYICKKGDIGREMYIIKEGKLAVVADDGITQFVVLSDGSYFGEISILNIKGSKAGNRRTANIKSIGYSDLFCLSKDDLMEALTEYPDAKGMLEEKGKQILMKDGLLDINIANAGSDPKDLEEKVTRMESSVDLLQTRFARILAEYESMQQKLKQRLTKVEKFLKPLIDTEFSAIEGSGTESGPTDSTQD

[4] = target: T3, CHM 11 rod/olfactory chimeric CNG channel (Bos taurus / Rattus norvegicus, UniProt Q00194+Q00195); test: DAG dose-response on chimera CHM11, inside-out patches from Xenopus oocytes; format: biochemical, bovine/rat; conditions: saturating 2 mM cGMP, five patches
T3 sequence (Q00194 1-690): T2 sequence (Q00194 1-690)
T3 sequence (Q00195 1-664): T1 sequence (Q00195 1-664)
Procedure, shortened: (§1)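 Chimera cRNA injected into Xenopus oocytes, held at 15°C overnight then 18°C for 1–10 d; vitelline membrane removed. […] 1,2-DiC8 from DMSO stock added stepwise to bath (0.05–48 μM; DMSO <1.2%). Leak-subtracted currents; Hill fit to averaged data, scaled to maximal inhibition.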

[5] = target: T4, CHM 13 rod/olfactory chimeric CNG channel (Bos taurus / Rattus norvegicus, UniProt Q00194+Q00195); test: DAG dose-response on chimera CHM13, inside-out patches from Xenopus oocytes; format: biochemical, bovine/rat; conditions: saturating 2 mM cGMP, six patches
T4 sequence (Q00194 1-690): T2 sequence (Q00194 1-690)
T4 sequence (Q00195 1-664): T1 sequence (Q00195 1-664)
Procedure, shortened: as §1

[6] = target: T5, CHM 3 rod/olfactory chimeric CNG channel (Bos taurus / Rattus norvegicus, UniProt Q00194+Q00195); test: DAG dose-response on chimera CHM3, inside-out patches from Xenopus oocytes; format: biochemical, bovine/rat; conditions: saturating 2 mM cGMP, 4 patches
T5 sequence (Q00194 with tags, fused parts or gaps): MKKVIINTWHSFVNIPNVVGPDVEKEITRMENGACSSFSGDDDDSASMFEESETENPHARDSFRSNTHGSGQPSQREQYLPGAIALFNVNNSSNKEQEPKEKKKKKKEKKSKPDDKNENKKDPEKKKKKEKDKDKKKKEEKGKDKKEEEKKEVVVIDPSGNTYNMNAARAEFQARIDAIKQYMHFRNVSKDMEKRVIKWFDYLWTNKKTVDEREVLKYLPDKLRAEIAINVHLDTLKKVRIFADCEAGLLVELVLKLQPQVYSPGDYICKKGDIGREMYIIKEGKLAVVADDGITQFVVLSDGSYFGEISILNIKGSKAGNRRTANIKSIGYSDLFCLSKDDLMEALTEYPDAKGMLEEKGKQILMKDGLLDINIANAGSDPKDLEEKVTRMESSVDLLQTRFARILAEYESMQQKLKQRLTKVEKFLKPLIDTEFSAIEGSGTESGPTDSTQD
T5 sequence (Q00195 147-381): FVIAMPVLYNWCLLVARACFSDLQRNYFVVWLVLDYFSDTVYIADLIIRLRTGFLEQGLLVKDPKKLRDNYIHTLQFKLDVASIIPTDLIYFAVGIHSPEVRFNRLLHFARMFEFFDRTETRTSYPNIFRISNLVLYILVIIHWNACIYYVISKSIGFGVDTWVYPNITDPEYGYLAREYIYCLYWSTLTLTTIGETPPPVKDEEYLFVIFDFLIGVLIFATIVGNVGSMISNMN
Procedure, shortened: as §1

[7] = target: T6, mutant rod CNG channel H468Q (H468Q and A483V), α homomultimer (Bos taurus, UniProt Q00194, A483V/H468Q); format: biochemical, bovine
T6 sequence (Q00194 1-690 H468Q/A483V): T2 sequence (Q00194 1-690) with H468Q, A483V

[8] = target: T7, mouse olfactory CNG channel (Mus musculus, UniProt Q62398); test: Single-channel recording of olfactory channel with DAG; format: biochemical; conditions: +80 mV, saturating cGMP, with and without DAG
T7 sequence (Q62398 1-664): T1 sequence (Q00195 1-664) with P50S, Q69R, V77I, D115G, G118D, V297A, D611E, T661A, A662V
Procedure, shortened: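 Three to five continuous 1-s records per condition, filtered at 5 kHz and sampled at 25 kHz. Amplitude histograms from full records were fit with Gaussians to obtain mean single-channel current.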

[9] = ref Marsh and Phil 1990; cited from earlier work

SMILES: CCCCCCCC(=O)OCC(O)COC(=O)CCCCCCC [1,3-DiC8]
- effectiveness of inhibition relative to 1,2-DiC8 [1]: just as effective as 1,2-DiC8

SMILES: CCCCNc1ccc(C(=O)OCCN(C)C)cc1 [tetracaine]
- Hill coefficient of inhibition (CNG channels): ~1

- EC50 ([2]; read-out: K1/2 for activation by cGMP, with 0.5 μM DAG, +100 mV, single patch): 4000 nM
- Hill coefficient n of cGMP activation ([2]; with 0.5 μM DAG): 2.8
- Hill coefficient n of cGMP activation ([2]; without DAG): 2.8
SMILES: Nc1nc2c(ncn2[C@@H]2O[C@@H]3COP(=O)(O)O[C@H]3[C@H]2O)c(=O)[nH]1 [cGMP]

- factor of increase of cGMP K1/2 ([3]; 0.5 μM DAG): 3.2
- reduction in the maximal current with DAG ([3]; 0.5 μM DAG, cGMP dose-response): 29%
- IC50 ([3]; IC50 for DAG inhibition, saturating 2 mM cGMP, 11 patches): 830 nM
- Hill coefficient n of DAG inhibition ([3]; low cGMP (~30 μM), single patch): 1.3
- DAG concentration completely suppressing cGMP-activated currents ([3]; saturating 2 mM cGMP): ~3 µM
- Hill coefficient n of DAG inhibition ([3]; saturating 2 mM cGMP): 1.7
- INmax (maximal inhibition by DAG) ([3]; saturating 2 mM cGMP): 100%
- factor of increase of cGMP K1/2 ([2]; 0.5 μM DAG): 2.2
- reduction in the maximal current with DAG ([2]; 0.5 μM DAG, cGMP dose-response): 3%
- inhibition of cGMP-activated current by DAG ([2]; 0.5 μM DAG, saturating 100 μM cGMP): small effect
- Hill coefficient n of DAG inhibition ([2]; low cGMP (1.5 μM), single patch): 1.4
- Hill coefficient n of DAG inhibition ([2]; saturating 100 μM cGMP): 1.4
- INmax (maximal inhibition by DAG) ([2]; saturating 100 μM cGMP): 31%
- suppression of cGMP-activated currents at high DAG ([2]; saturating (100 μM) cGMP, DAG as high as 12 μM): only partial suppression
- difference between DAG IC50 of rod and olfactory channel ([2]; saturating cGMP, rod vs olfactory): approximately a fourfold difference
- Hill coefficient n of DAG inhibition [4]: 1.6
- Hill coefficient n of DAG inhibition [5]: 2.8
- Hill coefficient n of DAG inhibition [6]: 1.6
- IC50 [7]: 330 nM
- single-channel amplitude with DAG ([7]; +80 mV, saturating cGMP, with and without 0.25 μM DAG, patch with two channels): 2.1 pA
- extent of inhibition by DAG ([7]; saturating cGMP): fully inhibited
- single-channel amplitude with DAG [8]: 3.2 pA
SMILES: CCCCCCCC(=O)OC[C@H](CO)OC(=O)CCCCCCC [DAG, 1,2-dioctanoyl-sn-glycerol]

SMILES: CCCCCCCC(=O)OC[C@H](COP(=O)([O-])OCC[N+](C)(C)C)OC(=O)CCCCCCC [1,2-dioctanoyl phosphatidylcholine]
- critical micelle concentration [9]: 270 µM
